# Source: PubChem (Broad Institute)
# rRNA inh HTS: inhibits bacterial ribosomal RNA function over humanized ribosomes; actives 1.6% (n = 350,000); GFP signal change (wild-type ribosome), % (concentration not given with the values); E. coli WT GFP vs humanized-ribosome RFP mutants, fluorescence, 24 h; hits give low values; DMSO median 0, no signal -100;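 active = significant combined selectivity score with lowered wild-type GFP, culture density cut under 30%, mutant RFP and density less affected; inactive = any of these conditions unmet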
# RAD54 inh: inhibitors of human RAD54 branch migration. inhibition, % at 10.4 µM. AID 602329. actives 0.14% (n = 360,000). RAD54 Holliday junction branch migration, FAM/BHQ fluorescence. Q92698;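 active = mean normalized replicate activity at least 40 and at least half of replicates scoring 40 or more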;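 also: 0% = median of neutral control wells and 100% = median of positive control wells; inhibitors cause a drop in the FAM fluorescence signal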
# Target sequence (Q92698 whole entry, looked up): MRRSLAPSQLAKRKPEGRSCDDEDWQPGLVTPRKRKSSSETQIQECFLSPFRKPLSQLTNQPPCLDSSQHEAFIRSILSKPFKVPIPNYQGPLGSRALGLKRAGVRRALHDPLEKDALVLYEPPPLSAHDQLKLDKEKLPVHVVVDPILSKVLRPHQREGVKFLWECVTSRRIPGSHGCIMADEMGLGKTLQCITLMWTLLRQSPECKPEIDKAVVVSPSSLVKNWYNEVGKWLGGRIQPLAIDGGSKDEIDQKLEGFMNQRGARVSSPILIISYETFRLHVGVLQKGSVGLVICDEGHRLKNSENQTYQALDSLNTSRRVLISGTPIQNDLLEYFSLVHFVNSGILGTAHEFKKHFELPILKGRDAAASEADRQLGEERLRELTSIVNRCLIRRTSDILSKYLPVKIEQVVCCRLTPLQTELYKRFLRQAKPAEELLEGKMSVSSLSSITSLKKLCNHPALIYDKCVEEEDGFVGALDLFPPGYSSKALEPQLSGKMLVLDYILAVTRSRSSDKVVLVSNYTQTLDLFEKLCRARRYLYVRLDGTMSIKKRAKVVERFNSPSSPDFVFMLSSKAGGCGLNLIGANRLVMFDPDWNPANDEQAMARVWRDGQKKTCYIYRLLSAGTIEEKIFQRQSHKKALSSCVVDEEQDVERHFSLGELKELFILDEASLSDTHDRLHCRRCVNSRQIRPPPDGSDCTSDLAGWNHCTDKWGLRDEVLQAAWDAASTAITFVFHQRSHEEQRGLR
# RAD52 anneal inh: inhibitors of human RAD52 DNA annealing; P43351; recombinant RAD52 DNA annealing, FRET fluorescence; inhibition, % at 18.7 µM; actives 0.46% (n = 360,000);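 active = every replicate showing at least 50% inhibition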
# PglD DTNB: inhibitors of Campylobacter jejuni PglD acetyltransferase | purified PglD enzyme, DTNB colorimetric CoA detection | inhibition, % at 12.5 µM | actives 0.098% (n = 360,000); in the data active = inhibition above about 16%, passing the limit was not always enough
# Cneo AK release: causes C. neoformans cell lysis; adenylate kinase release luminescence, 4 h; normalised: neutral wells 0, clomiphene wells 100; actives 0.2% (n = 360,000); lysis activity, % at 15 µM;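 active = mean lysis activity across replicates of at least 80%, whatever share of replicates individually reach that level; inactive = mean lysis activity below 80%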
#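 Material: C. neoformans cells | Amount: Yeast cell density of 5 × 10^6 cells/mL | Medium: Fresh YPD growth medium | Dosing: Single dose | Times: Static 4 h at 37 °C with compound, 1 h detection | Detection: AK luminescence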
# * marks the source's active call; other numbers are inactive results; . = no result given. Compounds with a hit are over-represented: about 1.9% of the library has one in this group of screens.
SMILES,rRNA inh HTS,RAD54 inh,RAD52 anneal inh,PglD DTNB,Cneo AK release
O=S(=O)(N[C@@H]1CCCN(Cc2cccc(OCCO)c2)C1)c1ccc2ccccc2c1,.,-10.8,18.6,2.7,51.1
Fc1cc(Br)ccc1NC(=S)NCCc1ccccc1,-49.5*,.,-5.2,.,.
CCOc1ccccc1NC(=O)c1cccc2ccccc12,-7.0,4.7,-15.6,-6.1,-0.6
CN1CCCCN2[C@H](CO)[C@@H](c3ccc(C#Cc4ccccc4F)cc3)[C@@H]2C1,1.8,9.2,68.8*,9.1,4.3
O=C(/C=C/c1ccco1)NC(=S)NNC(=O)c1ccco1,-26.2*,-4.5,-44.1,-3.2,-3.6
COc1cccc(C(=O)NCCN2C(=O)S/C(=C/c3cccs3)C2=O)c1OC,-39.2*,.,-31.5,.,.
Cc1ccc(C(=O)NC(=S)c2c(C)cc3ccccn23)cc1,-15.4*,-6.6,-1.2,5.7,10.4
COc1cccc(/C=N/NC(=O)CNC(=O)C2COc3ccccc3O2)c1O (configuration not stated),-19.7*,.,-9.8,.,.
CN(C)N1C(=O)CC(N2CCCCC2)C1=O (configuration not stated),-30.7*,-3.0,-13.8,5.9,-2.1
CCCOc1ccc(C(=O)OCCN(CC)CC)cc1N,.,4.0,95.0*,1.7,0.2
COc1cccc(S(=O)(=O)N(C)C[C@@H]2Oc3cc(C4=CCCCC4)ccc3S(=O)(=O)N([C@@H](C)CO)C[C@@H]2C)c1,0.4,-1.3,-18.0,0.9,-3.3
CC(C)N1C(=O)CCC1C(=O)N1CCCc2ccccc21 (configuration not stated),.,-1.9,.,25.0*,2.9
COC(=O)c1cn(CC(=O)N2CCC3(CC2)C(=O)NCN3c2ccccc2)nn1,.,2.6,1.3,1.4,50.8
COc1ccccc1C1CC(=O)Oc2cc(C)c(Cl)cc21 (configuration not stated),-20.9*,9.9,-12.6,2.7,-1.1
COc1cc(OC)c(OC)cc1/C=C1/Cc2ccccc2C1=O,9.1,-24.3,-406.7,3.5,1.5
O=C(NCc1cccnc1)c1ccc([N+](=O)[O-])o1,3.9,6.0,-16.3,2.6,0.9
Cc1ccc(COc2ccc(/C=N/O)cc2)cc1,-16.5*,.,-22.2,.,.
O=C(C(=O)N1CCC(CNS(=O)(=O)c2ccc(F)cc2)CC1)c1cc2ccccc2o1,-8.9,.,-23.6,.,.
C[C@@H]1CN([C@@H](C)CO)C(=O)c2cccc(NC(=O)Nc3ccccc3)c2O[C@H]1CN(C)S(=O)(=O)c1cn(C)cn1,2.5,3.6,5.6,2.7,96.7*
CS(=O)(=O)N1CC2(C1)[C@@H](c1ccccc1)[C@@H](CO)N2C(=O)C1CCC1,3.8,.,.,.,.
CCCN(C)C[C@H]1OCCCC[C@H](C)Oc2ccc(NS(=O)(=O)c3ccc(OC)cc3)cc2C(=O)N([C@@H](C)CO)C[C@H]1C,2.9,5.6,26.4,0.2,51.2
O=C(c1ccc2c(c1)OCO2)N1CC(=O)N2[C@H](C1)[C@H](c1ccc(C#CCC3CCCC3)cc1)[C@@H]2CO,-1.7,.,4.5,.,.
CC(=O)Nc1ccc2c(c1)C(=Nc1ccc(C)cc1)c1ccccc1-2,-22.1*,15.9,-73.4,1.5,-0.3
CCCNC(=O)N1[C@@H](CO)[C@@H](c2ccc(-c3ccccc3)cc2)[C@@H]1CNC(C)=O,-6.4,4.1,.,4.4,87.6*
Cc1ccc(S(=O)(=O)N2CCC(C)CC2)c([N+](=O)[O-])c1,-24.6*,1.9,-3.1,-1.0,5.7
SMILES,rRNA inh HTS,RAD54 inh,RAD52 anneal inh,PglD DTNB,Cneo AK release
CC(C)C#Cc1ccc([C@@H]2[C@@H](CO)N3C(=O)CN(C(=O)Cc4cccnc4)C[C@@H]23)cc1,-1.2,.,.,.,.
O=C(C[n+]1cc(-c2ccc(Cl)c(Cl)c2)n2c1CCC2)OCc1ccccc1,-13.9*,14.6,8.1,2.3,1.1
O=C(Cc1ccccc1)N1CC2(C1)[C@@H](c1ccccc1)[C@@H](CO)N2S(=O)(=O)Cc1ccccc1,-2.8,.,-50.8,.,.
CC(=O)N1[C@@H]2c3ccc(-c4ccccc4)c(=O)n3C[C@H]1[C@H](CO)[C@H]2C(=O)N1CCCCC1,1.1,3.1,62.9*,-2.6,0.1
Cc1c(-n2c(SCC(C)C)nc3ccccc3c2=O)c(=O)n(-c2ccccc2)n1C,-26.4*,-4.1,-14.4,10.5,2.1
COc1ccccc1-c1ccc2c(c1)O[C@@H](CN(C)Cc1ccc3c(c1)OCO3)[C@@H](C)CN([C@H](C)CO)S2(=O)=O,-2.4,-5.0,7.9,-2.5,-1.2
S=C(NCc1cccnc1)Nc1ccc(Oc2ccc(Cl)cc2)cc1,-26.1*,-3.8,-1.2,-6.1,0.0
CCN(CC)c1ccc(C(=C2C=CC(=[N+](CC)CC)C=C2)c2ccccc2)cc1,-55.7*,.,36.4,.,.
C[C@H](CO)N1C[C@H](C)[C@H](CN(C)Cc2ccccc2)Oc2cc(C3=CCCC3)ccc2S1(=O)=O,-8.9,1.1,-11.9,-0.7,9.0
c1ccc(-c2nc3c4ccccc4ccn3c2CN2CCOCC2)cc1,-28.8*,2.7,-5.7,1.8,-4.7
CCC(=O)N1CCc2cc(Br)cc(S(=O)(=O)N(C)c3ccc(OC)cc3OC)c21,-30.1*,-8.1,-0.2,-1.7,1.7
C[C@H](CO)N1C[C@H](C)[C@H](CN(C)C(=O)C2CCCCC2)Oc2ncc(C#CC3CCCCC3)cc2C1=O,6.1,-3.5,5.1,1.7,-4.2
Cc1cccc(-c2ccc([C@H]3[C@@H](CO)N4C(=O)CN(C(=O)c5cnccn5)C[C@@H]34)cc2)c1,2.1,.,.,.,.
C#CCNC(=O)C1=C[C@@H](C(C)(C)C)C[C@@H](OCCCCO)O1,.,.,-7.4,.,-6.1
O=C(C[C@H]1C[C@@H]2c3cc(NC(=O)c4ccc5c(c4)OCO5)ccc3O[C@@H]2[C@@H](CO)O1)NCc1ccc(Oc2ccccc2)cc1,-10.6,1.2,-5.9,-3.6,-3.3
Nc1ccc2c(O)cc(S(=O)(=O)O)cc2c1,-5.1,72.6*,-120.4,8.5,-0.4
O=C(COc1ccccc1)N1c2ccccc2Sc2ccccc21,-33.5*,-1.4,-14.4,-3.4,1.8
Cn1ccc2c(-c3ccc(F)cc3)cc3c(c21)C1CCC3C1 (configuration not stated),-1.6,-5.8,-16.1,2.2,0.7
Nc1[nH]c(C(=O)c2ccccc2)c(-c2ccccc2Br)c1C(=O)c1ccccc1,-41.1*,.,-22.9,.,.
CCOC(=O)c1ccccc1NC(=O)COC(=O)CN1C(=O)NC2(CCCC2)C1=O,-31.8*,8.3,-5.0,1.3,-0.6
O=C(N/N=C/c1ccncc1)C1CC1(c1ccccc1)c1ccccc1 (configuration not stated),-21.9*,.,1.9,.,.
